# Data reported in PMC11621760 (Proceedings of the National Academy of Sciences of the …, 2024).
# Columns and labels:
# [1] = once peak concentration is reached; cited from earlier work
# 22Rv1 cells = assay: Cell growth; type: cell-based, human
# hAR = molecular target: T1, hAR (Homo sapiens, UniProt P10275); conditions: radioligand binding
# T1 sequence (P10275 669-920 limits assumed): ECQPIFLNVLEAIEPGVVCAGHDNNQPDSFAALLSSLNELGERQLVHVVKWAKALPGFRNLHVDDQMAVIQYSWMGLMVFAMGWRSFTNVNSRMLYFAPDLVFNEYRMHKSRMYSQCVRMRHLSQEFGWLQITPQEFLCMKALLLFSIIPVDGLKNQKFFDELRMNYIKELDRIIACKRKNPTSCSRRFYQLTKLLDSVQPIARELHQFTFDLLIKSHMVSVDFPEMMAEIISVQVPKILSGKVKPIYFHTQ
# LNCaP-AR cells = assay: Cell growth; type: cell-based, human
# [2] = Microsome metabolic assay; type: in vitro ADME; conditions: in comparison to control compounds
# AR [3] = molecular target: T2, AR (Homo sapiens, UniProt P10275); type: cell-based; conditions: VCaP, CSS and 10 nM R1881
# T2 sequence (P10275 1-920): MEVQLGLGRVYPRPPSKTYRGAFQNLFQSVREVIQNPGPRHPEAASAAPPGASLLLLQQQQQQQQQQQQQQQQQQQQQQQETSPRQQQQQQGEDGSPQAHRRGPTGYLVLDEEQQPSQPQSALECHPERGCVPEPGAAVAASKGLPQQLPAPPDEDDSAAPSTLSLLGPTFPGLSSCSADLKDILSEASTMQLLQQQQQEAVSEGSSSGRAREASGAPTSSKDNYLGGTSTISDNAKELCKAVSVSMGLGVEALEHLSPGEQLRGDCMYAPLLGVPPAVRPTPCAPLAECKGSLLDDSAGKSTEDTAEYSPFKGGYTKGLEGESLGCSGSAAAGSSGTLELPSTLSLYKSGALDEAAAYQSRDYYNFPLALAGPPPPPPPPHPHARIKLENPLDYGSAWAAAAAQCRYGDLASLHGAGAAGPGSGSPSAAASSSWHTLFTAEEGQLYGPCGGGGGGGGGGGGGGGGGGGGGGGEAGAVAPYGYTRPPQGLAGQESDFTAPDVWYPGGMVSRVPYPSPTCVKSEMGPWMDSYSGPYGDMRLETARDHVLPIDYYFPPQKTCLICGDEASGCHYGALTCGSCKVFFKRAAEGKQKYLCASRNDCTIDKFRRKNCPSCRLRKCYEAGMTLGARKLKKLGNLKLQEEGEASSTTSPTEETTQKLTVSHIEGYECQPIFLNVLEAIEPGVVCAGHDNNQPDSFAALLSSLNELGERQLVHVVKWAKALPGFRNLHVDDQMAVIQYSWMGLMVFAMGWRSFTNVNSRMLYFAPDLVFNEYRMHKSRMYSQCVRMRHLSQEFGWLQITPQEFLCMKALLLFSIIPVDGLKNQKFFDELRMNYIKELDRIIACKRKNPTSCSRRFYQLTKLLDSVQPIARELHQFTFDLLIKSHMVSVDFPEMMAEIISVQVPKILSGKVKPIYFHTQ
# [4] = molecular target: T3, progesterone receptor (PR) (Homo sapiens, UniProt P06401); assay: Radioligand binding assay, progesterone receptor
# T3 sequence (P06401 1-933): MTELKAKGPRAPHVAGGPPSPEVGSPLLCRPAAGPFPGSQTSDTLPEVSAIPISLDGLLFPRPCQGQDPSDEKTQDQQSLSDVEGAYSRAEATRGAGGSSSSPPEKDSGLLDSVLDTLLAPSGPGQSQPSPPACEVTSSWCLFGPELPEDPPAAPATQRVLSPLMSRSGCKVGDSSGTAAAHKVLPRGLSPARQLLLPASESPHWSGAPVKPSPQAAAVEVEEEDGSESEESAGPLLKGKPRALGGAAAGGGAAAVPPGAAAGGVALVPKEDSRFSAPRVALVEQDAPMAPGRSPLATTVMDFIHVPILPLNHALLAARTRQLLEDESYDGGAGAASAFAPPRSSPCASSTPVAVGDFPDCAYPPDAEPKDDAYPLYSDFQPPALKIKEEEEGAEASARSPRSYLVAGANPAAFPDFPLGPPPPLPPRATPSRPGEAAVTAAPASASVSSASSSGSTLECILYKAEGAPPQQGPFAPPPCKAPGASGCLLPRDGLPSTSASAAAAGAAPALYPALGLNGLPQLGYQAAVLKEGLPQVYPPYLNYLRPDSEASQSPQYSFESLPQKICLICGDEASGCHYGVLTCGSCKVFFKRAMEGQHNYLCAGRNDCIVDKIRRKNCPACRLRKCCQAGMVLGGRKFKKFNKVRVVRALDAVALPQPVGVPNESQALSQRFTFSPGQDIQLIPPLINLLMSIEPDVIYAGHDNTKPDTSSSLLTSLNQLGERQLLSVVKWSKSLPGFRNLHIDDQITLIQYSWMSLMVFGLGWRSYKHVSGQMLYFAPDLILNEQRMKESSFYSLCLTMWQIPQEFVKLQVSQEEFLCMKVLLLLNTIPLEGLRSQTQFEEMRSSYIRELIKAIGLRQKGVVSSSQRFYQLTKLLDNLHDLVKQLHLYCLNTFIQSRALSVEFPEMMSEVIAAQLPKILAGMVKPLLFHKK
# Outline: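 Eurofins Panlabs radioligand binding with steroid hormone receptors and their respective ligands. Buffer: 50 mM Tris-HCl, 0.8 M NaCl, 10% glycerol, 2 mM dithiothreitol, 0.1% BSA, 2% EtOH, pH 7.4. Receptor-ligand incubation, then 15 min with hydroxyapatite slurry. Samples filtered, filters washed three times and counted for specifically bound ligand. Log concentration series gave Ki and IC50.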
# [5] = Parallel Artificial Membrane Permeability Assay; type: in vitro ADME; conditions: pH 6.5
# [6] = system: H3K27ac and AR 3D chromatin contacts; assay: AQuA-HiChIP; type: cell-based, human; conditions: 24 h at 20 µM, LNCaP-AR
# Outline: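 LNCaP-AR cells grown in DMEM, 10% FBS, penicillin-streptomycin-glutamine, 37 °C, 5% CO2. MNase-based HiChIP for AR and H3K27ac with medium-salt washes and mouse chromatin spike-in for absolute quantification (AQuA). Paired-end sequencing to at least 200 million reads. Loops were filtered by distance, minimum AQuA-CPM and connection number, merged into clusters, and ranked by summed short- and long-range contacts.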
# LAPC4 xenograft = LAPC4 xenograft growth in vivo; design: species or system mice; conditions: 20 mg/kg via oral gavage, 42 days
# [7] = Solubility / precipitation in solvents; type: physicochemical
# GFP-AR [8] = molecular target: T4, GFP-AR (Homo sapiens, UniProt P10275); type: cell-based; conditions: murine 3108 cells expressing GFP-AR
# T4 sequence (P10275 1-920): T2 sequence (P10275 1-920)
# GFP-AR [9] = molecular target: T4, GFP-AR; assay: GFP-AR construct nuclear translocation in human cell lines; type: cell-based; conditions: CSS
# AR [10] = molecular target: T2, AR; assay: AR transcriptional assays of the triazole series; type: cell-based; conditions: SI Fig. S1B/C
smiles,measurement,setting,value
"CNC(=O)c1ccc(N2C(=S)N(c3ccc(C#N)c(C(F)(F)F)c3)C(=O)C2(C)C)cc1F [Enzalutamide, enzalutamide]",half-life in patients,[1],around 5 days
CC1(C)C(=O)N(c2ccc(C#N)c(C(F)(F)F)c2)C(=S)N1Cc1ccc(-c2c[nH]nn2)cc1 [BG-15a],growth inhibition compared to enzalutamide,22Rv1 cells,more efficacious in inhibiting growth compared to enzalutamide
same,AR binding affinity (in words),hAR,strong AR binding affinity
same,growth inhibition compared to enzalutamide,LNCaP-AR cells,more efficacious in inhibiting growth compared to enzalutamide
same,microsomal half-life (in words),[2],notably high half-life
same,AR transcriptional activity (luciferase),AR [3],dose-dependent decrease of AR activity
same,binding affinity to the PR (in words),[4],nanomolar range binding affinity
same,drug recovery and cell permeability (PAMPA),[5],performed similarly to each other and enzalutamide
same,H3K27ac long-range contacts at AR loops,[6],decreased long-range acetylation contacts at AR loops
same,tumor growth,LAPC4 xenograft,inhibition of tumor growth
same,solubility (in words),[7],limited
same,"AR translocation to the nucleus (nuclear to cytoplasmic ratio, dose response)",GFP-AR [8],induced nuclear translocation at doses 100 nM to 10 µM
same,AR nuclear translocation (GFP-AR construct),GFP-AR [9],consistently stimulated AR nuclear translocation
Cn1cc(-c2ccc(CN3C(=S)N(c4ccc(C#N)c(C(F)(F)F)c4)C(=O)C3(C)C)cc2)nn1 [15b],anti-AR transcriptional activity (in words),AR [10],dramatic loss in activity
CC(O)(CS(=O)(=O)c1ccc(F)cc1)C(=O)Nc1ccc(C#N)c(C(F)(F)F)c1 (stereo not drawn) [bicalutamide],H3K27ac long-range contacts at AR loops,[6],decreased long-range acetylation contacts at AR loops
